In ChEMBL document CHEMBL1909630, “Azaxanthene based selective glucocorticoid receptor modulators: design, synthesis, and pharmacological evaluation of (S)-4-(5-(1-((1,3,4-thiadiazol-2-yl)amino)-2-methyl-1-oxopropan-2-yl)-5H-chromeno[2,3-b]pyridin-2-yl)-2-fluoro-N,N-dimethylbenzamide (BMS-776532) and its methylene homologue …” (J Med Chem, 2011):
The source made the active and inactive calls. The calls are words filed in the database; no cut-off is given here.

Experiments:
MG-63 [1] = assay: Induction of glutamine synthase expression in human MG63 cells after overnight incubation by spectrophotometry relative to prednisolone; format: cell-based
Blood [2] = assay: Antiinflammatory activity in human whole blood assessed as inhibition of LPS-induced TNFalpha production after overnight incubation by ELISA relative to Dexamethasone; format: functional
Outline: (§1)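 Whole blood from two donors per experiment was collected into ACD-A. Compounds were added and the blood was incubated about 20 h at 37 °C under 5% CO2. Blood was then stimulated for 5 h with LPS (final 100 ng/mL, for TNFα) or IL-1β (final 10 ng/mL, for IL-8). Plasma TNFα or IL-8 was measured by ELISA. Efficacy was expressed as % of dexamethasone, and values are means of at least two experiments.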

Blood [3] = assay: Antiinflammatory activity in human whole blood assessed as inhibition of LPS-induced TNFalpha production after overnight incubation by ELISA; format: functional, tissue-based; outline: as §1
Blood [4] = assay: Antiinflammatory activity in human whole blood assessed as inhibition of IL-1beta-induced IL-8 production after overnight incubation by ELISA relative to Dexamethasone; format: functional; outline: as §1
[5] = biological target: T1, Mineralocorticoid receptor (Homo sapiens, UniProt P08235); assay: Agonist activity at human mineralocorticoid receptor expressed in human A549 cells by fluorescence polarization assay; format: functional, cell-based
T1 sequence (P08235 whole entry): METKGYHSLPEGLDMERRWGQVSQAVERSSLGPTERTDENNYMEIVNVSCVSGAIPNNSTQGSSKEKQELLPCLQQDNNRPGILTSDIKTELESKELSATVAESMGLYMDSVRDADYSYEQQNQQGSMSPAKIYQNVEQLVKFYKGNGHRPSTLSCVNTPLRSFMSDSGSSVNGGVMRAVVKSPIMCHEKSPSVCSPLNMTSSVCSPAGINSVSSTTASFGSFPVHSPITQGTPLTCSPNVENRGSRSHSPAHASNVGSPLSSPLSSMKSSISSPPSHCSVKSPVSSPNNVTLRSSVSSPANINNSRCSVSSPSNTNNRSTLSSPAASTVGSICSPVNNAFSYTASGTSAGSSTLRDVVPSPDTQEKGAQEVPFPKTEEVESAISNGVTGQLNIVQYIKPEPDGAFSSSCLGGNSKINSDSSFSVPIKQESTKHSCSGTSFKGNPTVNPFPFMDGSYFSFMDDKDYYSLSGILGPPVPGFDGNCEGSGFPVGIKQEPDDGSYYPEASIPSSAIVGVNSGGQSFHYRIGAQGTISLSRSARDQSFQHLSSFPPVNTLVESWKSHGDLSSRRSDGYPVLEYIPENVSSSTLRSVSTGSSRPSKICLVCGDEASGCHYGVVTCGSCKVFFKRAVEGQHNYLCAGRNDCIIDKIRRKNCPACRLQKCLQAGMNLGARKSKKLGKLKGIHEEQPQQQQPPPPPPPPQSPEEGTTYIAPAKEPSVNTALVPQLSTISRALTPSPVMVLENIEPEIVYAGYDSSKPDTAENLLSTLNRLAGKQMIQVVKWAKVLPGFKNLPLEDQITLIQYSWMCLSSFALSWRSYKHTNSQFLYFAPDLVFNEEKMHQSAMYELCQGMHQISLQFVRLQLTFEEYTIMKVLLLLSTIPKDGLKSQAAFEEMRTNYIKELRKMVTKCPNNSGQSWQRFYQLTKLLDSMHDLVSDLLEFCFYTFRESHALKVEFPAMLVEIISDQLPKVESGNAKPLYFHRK

Blood [6] = assay: Antiinflammatory activity in human whole blood assessed as inhibition of TNF-alpha-induced IL-8 production after overnight incubation by ELISA; format: functional, tissue-based
Blood [7] = assay: Antiinflammatory activity in human whole blood assessed as inhibition of IL-1beta-induced IL-8 production after overnight incubation by ELISA; format: functional, tissue-based; outline: as §1
MG-63 [8] = assay: Induction of glutamine synthase expression in human MG63 cells after overnight incubation by spectrophotometry; format: cell-based
SAOS-2 = assay: Induction of alkaline phosphatase expression in human Saos2 cells after 3 days by spectrophotometry; format: cell-based; settings: SAOS-2, 72 h
Rattus norvegicus [9] = assay: Antiinflammatory activity in Sprague-Dawley rat assessed as carrageenan-induced paw edema at 30 mg/kg, po administered as a single dose 2 hrs before carrageenan challenge measured 4 hrs post carrageenan challenge by plethysmometry relative to control
Blood [10] = assay: Antiinflammatory activity in human whole blood assessed as inhibition of TNF-alpha-induced IL-8 production after overnight incubation by ELISA relative to dexamethasone; format: functional
Rattus norvegicus [11] = assay: Antiinflammatory activity in Freund's complete adjuvant-induced Lewis rat arthritis model assessed as reduction in paw swelling at 5 mg/kg/day, po qd for 21 days; format: functional, organism-based
Outline: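 Male Lewis rats were inoculated with Mycobacterium butyricum in incomplete Freund's adjuvant. Oral dosing was daily and preventative, running from day 0 to day 21. Onset and progression of arthritis were followed, and ED50 was estimated from the dose response.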

C[C@]12C=CC(=O)C=C1CC[C@@H]1[C@@H]2[C@@H](O)C[C@@]2(C)[C@H]1CC[C@]2(O)C(=O)CO [PREDNISOLONE]
Emax (MG-63 [1]): 100% | Imax (Blood [2]): 94% | EC50 (Blood [3]): 89 nM | Imax (Blood [4]): 94% | EC50 [5]: 2 nM | EC50 (Blood [6]): 124 nM | EC50 (Blood [7]): 104 nM | EC50 (MG-63 [8]): 19 nM | Emax (SAOS-2): 68% | level, % of control at 30 mg/kg (Rattus norvegicus [9]): 49% | Imax (Blood [10]): 94% | Activity (Rattus norvegicus [11]): Active
